Reference: publication PMC4363277 (Amino acids, 2015)

Test system: B16/F1 melanoma cells
Test: Cytotoxicity in B16/F1 melanoma cells
Format: cell-based, murine
Conditions: 0.1 µM, 3 h incubation at 37 °C, MTT 5 days post treatment
Summary of the method: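 B16/F1 cells at 150/well, overnight in CO2 incubator, washed with RPMI 1640, then exposed 3 h at 37 °C to 0.1 µM test compound in binding medium; controls kept in culture medium only. Washed, grown 5 days with medium changed every other day; MTT (0.5 mg/mL) 3 h at 37 °C, formazan dissolved in acidic isopropanol, A570 minus A630. Survival = treated/control absorbance × 100%.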

[Cys^3,4,10, D-Phe^7, Arg^11]α-MSH3–13 [(Arg^11)CCMSH]
decrease of survival percentage versus untreated control cells: 15%
